What is called inhibition is the relative decrease from the control value, in per cent.

In series [1] the test system is Cartilage tissue. The series is described as follows: Antidegenerative activity against bovine cartilage explant assessed as inhibition of IL1-induced of GAG release at 0.1 mM for 1 day before IL-1 treatment measured after 6 days by colorimetric analysis relative to control. Type of series: functional. The conditions noted are these: Bos taurus. A digest of the protocol:
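Articular cartilage explants from different cows, equilibrated 24 h, then cultured one day in DMEM + hydrolyzed lactalbumin + 50 μg/mL vitamin C + penicillin/streptomycin + ITS with or without compound (0.1 mM). GAG release then induced with 10 ng IL-1 and continued six days, medium changed every two days. Medium GAG measured by Blyscan colorimetric assay. GAG fold-increase versus minus-IL-1 control. Percent reduction relative to IL-1-only fold. Triplicates per experiment, mean of n experiments.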

Series [2] in a line: Cytotoxicity against bovine articular chondrocytes assessed as cell viability at 1 mM by MTT assay relative to control. Further details: species or system Bos taurus. The conditions noted are these: cattle, read-out: Activity. The procedure, abridged: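 Chondrocyte monolayer cultures exposed to compound in parallel with the explant experiments. Viability read by MTT, as percent of untreated control cells (100%). Mean of n experiments from different cows, each run in triplicate.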
In general terms: Formazan colour is commonly taken as a measure of viable cells.

Series [3] can be described thus: Cytotoxicity against bovine articular chondrocytes assessed as cell viability at 0.1 mM by MTT assay relative to control. Details: species or system Bos taurus. The settings on record: cattle, read-out: Activity. A digest of the protocol: (§1)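 Chondrocyte monolayers tested in parallel with the explant work. Viability measured by MTT and expressed as percent of untreated cells (no compound = 100%). Mean and SE over n experiments, each in triplicate.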

The nature of series [4]: Antidegenerative activity against human cartilage explant assessed as inhibition of IL1-induced of GAG release at 10 uM for 1 day before IL-1 treatment measured after 6 days by colorimetric analysis relative to control. Type of series: functional. The conditions noted are these: Cartilage tissue. A digest of the protocol: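 Human cartilage explants, equilibrated 24 h, then cultured one day in DMEM + hydrolyzed lactalbumin + 50 μg/mL vitamin C + penicillin/streptomycin + ITS with compound. 10 ng IL-1 then added and culture continued six days, medium replaced every two days. Medium GAG measured by Blyscan colorimetric assay. Percent reduction = (mean control − mean sample release)/control × 100, against a 0.25% DMSO + IL-1 control.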

Series [5] is described as follows: Cytotoxicity against human articular chondrocytes assessed as metabolic activity at 10 uM by WST-1 assay. The conditions noted are these: read-out: Activity.
The nature of series [6]: Stability of compound in guinea pig serum assessed as hydrolysis after 17 hrs by NMR analysis. In kind it is ADME, cell-free, Cavia porcellus. The procedure, abridged:
(§2)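 Prodrug disappearance followed by NMR in guinea pig or human serum at 37 °C, pH 7.0. Half-life taken from the apparent first-order rate constant, by linear regression of pseudo-first-order plots of prodrug concentration versus time.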

A further series concerns Serum. In words: Stability of compound in human serum assessed as hydrolysis after 17 hrs by NMR analysis. Type of series: ADME, cell-free. A digest of the protocol:
as §2

Series [7] deals with Cartilage tissue. In words: Antidegenerative activity against bovine cartilage explant assessed as inhibition of IL1-induced of GAG release at 1 mM for 1 day before IL-1 treatment measured after 6 days by colorimetric analysis relative to control. In kind it is functional. The conditions noted are these: Bos taurus. The procedure, abridged: (§3)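 Articular cartilage explants from different cows, equilibrated 24 h, then cultured 1 day in DMEM with hydrolyzed lactalbumin, 50 μg/mL vitamin C, penicillin/streptomycin and ITS, with or without compound. IL-1 10 ng added; medium changed every two days; harvested 6 days later. GAG in medium by Blyscan colorimetric assay. Fold increase over minus-IL-1 control used to derive % reduction versus IL-1-only fold. Triplicate per experiment; mean and SE over n cows.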

Series [8] is described as follows: Cytotoxicity against bovine articular chondrocytes assessed as cell viability at 10 mM by MTT assay relative to control. Further details: species or system Bos taurus. The settings on record: cattle, read-out: Activity. A digest of the protocol: as §1
Series [9] has as its system Cartilage tissue. The series is described as follows: Antidegenerative activity against bovine cartilage explant assessed as inhibition of IL1-induced of GAG release at 10 mM for 1 day before IL-1 treatment measured after 6 days by colorimetric analysis relative to control. Type of series: functional. The settings on record: Bos taurus. A digest of the protocol: as §3

Series [10] can be described thus: Cytotoxicity against human articular chondrocytes assessed as metabolic activity at 250 uM by WST-1 assay. The conditions noted are these: read-out: Activity. A digest of the protocol: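 Metabolic activity measured by WST-1 in parallel with the human explant assay and reported as a percentage.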
A short description of series [11]: Antidegenerative activity against human cartilage explant assessed as inhibition of IL1-induced of GAG release at 250 uM for 1 day before IL-1 treatment measured after 6 days by colorimetric analysis relative to control. The settings on record: Cartilage tissue. Type of series: functional. The procedure, abridged:
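Human explants: 24 h equilibration, 1 day preincubation with compound in DMEM/lactalbumin/vitamin C/ITS medium, then IL-1 10 ng for 6 days with medium renewed every two days. Compounds dissolved in DMSO, with a 0.25% DMSO control. GAG released measured colorimetrically (Blyscan). % reduction = (mean control release − mean sample release)/control release × 100.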

Molecules are shown by their SMILES.

In the case of `CCOC(=O)CN(C)P(=O)(Oc1ccc(OC)cc1)O[C@H]1[C@H](O)[C@@H](CO)O[C@H](O)[C@@H]1NC(C)=O` (stereo partly specified), the inhibition at 100 µM in the series with Cartilage tissue [1] was -24.9%. Also, the viability at 1000 µM in [2] came out at 80%. Moreover, the viability at 100 µM in series [3] was 32%.
Take `COc1ccc(OP(=O)(O[C@H]2[C@H](O)[C@@H](CO)O[C@H](O)[C@@H]2NC(C)=O)N2CCC[C@H]2C(=O)OC(C)C)cc1` (stereo partly specified): the inhibition at 100 µM with Cartilage tissue [1] came out at 17.5%. In addition, the inhibition at 10 µM in series [4] was found to be 24.4%. For the same compound, in [3], the viability at 100 µM amounted to 90%. In series [5], the viability at 10 µM was 79.4%.
With `CCC(C)OC(=O)[C@@H]1CCCN1P(=O)(Oc1ccc(OC)cc1)O[C@H]1[C@H](O)[C@@H](CO)O[C@H](O)[C@@H]1NC(C)=O` (stereo partly specified), in the series with Cartilage tissue [1], the inhibition at 100 µM was -4.4%. In addition, the viability at 1000 µM in [2] was 7%. Also, in [4], the inhibition at 10 µM turned out to be 27.1%. The viability at 100 µM in series [3] worked out at 96%. Further, in series [5], the viability at 10 µM came out at 53.9%.
As to `COc1ccc(OP(=O)(O[C@H]2[C@H](O)[C@@H](CO)O[C@H](O)[C@@H]2NC(C)=O)N2CCC[C@H]2C(=O)OC2CCCCC2)cc1` (stereo partly specified), the inhibition at 100 µM in the series with Cartilage tissue [1] is -9.6%.
On to `CCC[C@H](NP(=O)(Oc1ccc(OC)cc1)O[C@H]1[C@H](O)[C@@H](CO)O[C@H](O)[C@@H]1NC(C)=O)C(=O)OCC` (stereo partly specified), for which, in the series on Cartilage tissue [1], the inhibition at 100 µM turned out to be 11.8%. Also, the viability at 100 µM in [3] came out at 93%.
As to `COc1ccc(OP(=O)(O[C@H]2[C@H](O)[C@@H](CO)O[C@H](O)[C@@H]2NC(C)=O)N2CCC[C@H]2C(=O)OC(C)(C)C)cc1` (stereo partly specified), the inhibition at 100 µM in the series on Cartilage tissue [1] was -8%. Besides, in series [2], the viability at 1000 µM stood at 5%. For the same compound, the viability at 100 µM in series [3] is 91%. The Stability result (in series [6]; in the series on Serum) was “Stable” each time.
As to `COC(=O)[C@@H](NP(=O)(Oc1ccc(OC)cc1)O[C@H]1[C@H](O)[C@@H](CO)O[C@H](O)[C@@H]1NC(C)=O)C(C)C` (stereo partly specified), the inhibition at 100 µM with Cartilage tissue [1] was -4.4%. Further, in series [3], the viability at 100 µM was found to be 96%.
On to `COc1ccc(OP(=O)(O[C@H]2[C@H](O)[C@@H](CO)O[C@H](O)[C@@H]2NC(C)=O)N2CCC[C@H]2C(=O)OCc2ccccc2)cc1` (stereo partly specified), for which the inhibition at 10 µM in series [4] worked out at 28.8%. In [5], the viability at 10 µM came to 115%.
For `CCOC(=O)[C@@H]1CCCN1P(=O)(Oc1ccc(OC)cc1)O[C@H]1[C@H](O)[C@@H](CO)O[C@H](O)[C@@H]1NC(C)=O` (stereo partly specified), in that order: 38% and 66.4%.
Take `CCCCOC(=O)[C@@H]1CCCN1P(=O)(Oc1ccc(OC)cc1)O[C@H]1[C@H](O)[C@@H](CO)O[C@H](O)[C@@H]1NC(C)=O` (stereo partly specified): the inhibition at 10 µM in series [4] stood at 30.4%. Besides, the viability at 10 µM in series [5] amounted to 87.1%.
The corresponding values for `CCOC(=O)[C@@H]1CCCN1P(=O)(Oc1ccc(OC)cc1)O[C@H]1[C@H](O)[C@@H](NC(C)=O)[C@H](O)O[C@@H]1CO` (stereo partly specified) are 17.4% and 107%.
As for `COc1ccc(OP(=O)(N[C@@H](C)C(=O)OCc2ccccc2)O[C@H]2[C@H](O)[C@@H](CO)O[C@H](OC)[C@@H]2NC(C)=O)cc1` (stereo partly specified), in the series with Cartilage tissue [1], the inhibition at 100 µM was -19%. In [3], the viability at 100 µM was found to be 78%.
The corresponding values for `COc1ccc(OP(=O)(N[C@H](C(=O)OCc2ccccc2)C(C)C)O[C@H]2[C@H](O)[C@@H](CO)O[C@H](OC)[C@@H]2NC(C)=O)cc1` (stereo partly specified) are 9.4% and 99%.
For `CCOC(=O)[C@@H]1CCCN1P(=O)(Oc1ccc(OC)cc1)O[C@H]1[C@H](O)[C@@H](CO)O[C@H](OC)[C@@H]1NC(C)=O` (stereo partly specified), in that order: -53.7% and 62%.
For `CCOC(=O)[C@@H](NP(=O)(Oc1ccc(OC)cc1)O[C@H]1[C@H](O)[C@@H](CO)O[C@H](OC)[C@@H]1NC(C)=O)C(C)C` (stereo partly specified), in that order: -52.5% and 85%.
For `CCOC(=O)CN(C)P(=O)(Oc1ccc(OC)cc1)O[C@H]1[C@H](O)[C@@H](CO)O[C@H](OC)[C@@H]1NC(C)=O` (stereo partly specified), the inhibition at 100 µM with Cartilage tissue [1] was -23.2%. For the same compound, in series [3], the viability at 100 µM came out at 100%.
Consider `N[C@H]1C(O)O[C@H](CO)[C@@H](O)[C@@H]1O` (stereo partly specified) [GLUCOSAMINE], for which the inhibition at 100 µM with Cartilage tissue [1] turned out to be 0.8%. Further, the viability at 1000 µM in [2] stood at 88%. For the same compound, the inhibition at 10 µM in [4] is 10.3%. The inhibition at 1000 µM in the series on Cartilage tissue [7] stood at 3.4%. For the same compound, the viability at 10000 µM in series [8] was 56%. Also, the viability at 100 µM in series [3] amounted to 106%. In addition, the inhibition at 10000 µM with Cartilage tissue [9] was 19%. Also, the viability at 10 µM in series [5] is 107%. The viability at 250 µM in series [10] is 85.3%. In addition, in series [11], the inhibition at 250 µM was 14.1%.
As to `CC(=O)N[C@@H]1[C@@H](O)[C@H](O)[C@@H](CO)O[C@H]1O` [N-ACETYLGLUCOSAMINE], the inhibition at 100 µM in the series on Cartilage tissue [1] came to 5.4%. Moreover, in [2], the viability at 1000 µM turned out to be 70%. The inhibition at 1000 µM in the series on Cartilage tissue [7] is -1%. Besides, the viability at 10000 µM in series [8] is 61%. Moreover, the viability at 100 µM in series [3] is 107%. Also, the inhibition at 10000 µM with Cartilage tissue [9] is 9.3%.

Values taken from ChEMBL document CHEMBL2069258, “Novel phosphoramidate prodrugs of N-acetyl-(D)-glucosamine with antidegenerative activity on bovine and human cartilage explants” (J Med Chem, 2012).
